Test results published in PubChem BioAssay AID1263 (The Scripps Research Institute Molecular Screening Center, 2008).
Some of the results follow. Unmarked numbers belong to inactive results. Activity calls are given as the source filed them.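 The calls were made as follows: active = triplicate mean inhibition exceeding the hit cutoff computed for the primary STAT1 screen (cut at about 35% in these data); inactive = the rest.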

Experiment: STAT1 signaling inhibitors, confirmation, cell-based, HTS, luciferase reporter (AID 1263);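 also: 0% = DMSO with IFN-gamma and 100% = 300 µM nifuroxazide with IFN-gamma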
Settings: NIH 3T3 STAT1-luciferase reporter, IFN-gamma, luminescence; at 5.5 µM; stronger effect = higher value
Method in brief: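 System – NIH 3T3 STAT1-luciferase reporter cells · Dosing – one dose only · Repeats – three replicates · Read-out basis – % inhibition scaled between DMSO and nifuroxazide · Incubation – compound preincubation 1 h, IFN-gamma exposure 4 h, 37 °C, substrate 15 min · Also added – IFN-gamma stimulus, 3.0 ng/mL · Measured by – luciferase luminescence · Benchmarks – high control 300 µM nifuroxazide, low control DMSO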

| Compound | inhibition |
| --- | --- |
| COc1ccc(C(=O)Nc2ccccc2C(=O)N/N=C/c2ccccc2OC)cc1 | 0.25% |
| CCOC(=O)N1CCN(C(=O)C2CCN(c3ncnc4c3sc3cccc(F)c34)CC2)CC1 | 41.5% (active) |
| NS(=O)(=O)c1cccc(NC(=O)CSc2nc3ccccc3n2-c2ccccc2)c1 | 31.4% |
| Cc1ccc(C2=Nc3c(ccc4ccccc34)C(c3ccncc3)=NN2)cc1 | 60.4% (active) |
| COC(=O)C1=CN(Cc2ccc(OC)c(OC)c2)C=C(C(=O)OC)C1c1cccs1 | 38.3% (active) |
| C[C@@H]1C[C@@H]2O[C@H]2/C=C\C=C\C(=O)Cc2c(Cl)c(O)cc(O)c2C(=O)O1 | 61% (active) |
| COc1ccc(C2CC(c3cccs3)=NN2c2nc(C)c(C(C)=O)s2)cc1OC (stereo not given) | 20.8% |
| CCOC(=O)N1CCN(C(=O)CSc2nnc(-c3c[nH]c4ccccc34)n2CCOC)CC1 | 33.9% |
| O=C(CCl)N(Cc1cccc([N+](=O)[O-])c1)c1cccc(Cl)c1 | 33.3% |
| CCOC(=O)C(=CNc1cccc(C)n1)C(=O)OCC | 32.5% |
